Screens deposited in PubChem BioAssay by several laboratories.
IEC-6 tox-1: counter-screen for KLF5 inhibitors: cytotoxicity in IEC-6 cells; IEC-6 cytotoxicity, luminescence viability; inhibition, % at 5 µM; actives 0.78% (n = 290,000); AID 1825;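 note: 0% = plate median of test compound wells and 100% = cytotoxic reference compound wells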
KLF5 inhibitor: suppresses KLF5 promoter-driven expression; DLD-1 KLF5 promoter-luciferase reporter, luminescence; inhibition, % at 5 µM; actives 0.23% (n = 290,000); AID 1700;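 active = inhibition above a per-plate limit of that plate's mean compound inhibition plus 3 SD, cut at about 60% in these data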;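 note: 0% = DMSO wells and 100% = LY294002 at 200 µM; higher means less KLF5 promoter-driven luciferase light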
bCat nuc transl: beta-catenin nuclear translocation modulation; HeLa beta-catenin nuclear translocation, immunofluorescence imaging; nuclear translocation activity, % at 5 µM; actives 0.3% (n = 190,000);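 active = nuclear translocation activity above 50% at 5 µM, with a well cell count of 50 or more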;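 note: per-cell ratio of nuclear to cytoplasmic median beta-catenin stain intensity; plate controls were DMSO negative control for no effect and GSK-3 inhibitor IX positive control for full effect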
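Technique: fluorescence imaging of beta-catenin antibody stain plus DAPI / Material: human HeLa cell line / Incubation: compound treatment 24 h, 37°C, 5% CO2 / Read-out basis: % activation of per-cell nuclear versus cytoplasmic median beta-catenin signal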
BaF3 tox: reduces parental Ba/F3 cell viability, JAK2V617F counter-screen; CellTiter-Glo ATP luminescence; inhibition, % at 5.6 µM; actives 1.1% (n = 220,000);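 active = inhibition above a per-campaign cutoff, the mean inhibition of all tested compounds plus 3 SD, cut at about 27% in these data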;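 note: 0% = DMSO wells and 100% = JAK Inhibitor I control wells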
Ba/F3 V617F tox: reduce viability of Ba/F3 cells dependent on JAK2V617F; Ba/F3 EpoR-JAK2V617F viability, ATP luminescence; AID 1446; inhibition, % at 5.6 µM; actives 1.1% (n = 220,000);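 active = inhibition above the campaign mean plus 3 SD over all tested compounds, cut at about 24% in these data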;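 note: cytokine-independent growth of Ba/F3 cells driven by EpoR plus mutant JAK2; 0% = DMSO-treated cells and 100% = JAK inhibitor I control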
MT stabilizer: microtubule stabilizers in HeLa cells | HeLa tubulin immunostaining HCS, 24 h; share of cells brighter than vehicle mean+2SD | % tubulin-high responders, % at 10 µM | actives 0.83% (n = 200,000) | AID 2205;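 active = plate Z-score above 3 for both tubulin-high and condensed-nucleus cell shares, with cell loss under 80%, at 10 µM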;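 note: anti alpha tubulin signal scored within the nucleus-defined area of each cell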
KLF5 confirm: KLF5 inhibition, confirmation assay; shares compounds with KLF5 inhibitor; DLD-1 KLF5 promoter firefly luciferase reporter, luminescence; inhibition, % at 4 µM; actives 79% (n = 610); AID 1834;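 active = inhibition above a set limit taken from the earlier primary screen, cut at about 63% in these data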;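 note: 0% = DMSO wells and 100% = LY294002 at 200 µM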
IEC-6 tox-2: rat IEC-6 cytotoxicity, KLF5 inhibitor counter-screen. shares compounds with KLF5 inhibitor. IEC-6 rat intestinal cells, viability luminescence. inhibition, % at 4 µM. actives 56% (n = 610). AID 1905; in the data active = inhibition above about 23%;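 note: cells exposed to compounds for 48 hours before viability read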
IEC-6 tox confirm: IEC-6 cytotoxicity, confirmation assay; actives 63% (n = 1,900); inhibition, % at 5 µM; shares compounds with IEC-6 tox-1; AID 1907; IEC-6 rat intestinal epithelial viability, luminescence;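 note: 0% = vehicle and 100% = reference cytotoxic drug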
Active calls of the source: *; . = no result given. An excerpt weighted towards active compounds, which were near 2.1% of everything screened. Cut-off read from the data, not from the text of the source, unless noted: active = inhibition above about 22%; inactive = the rest.

SMILES | IEC-6 tox-1 | KLF5 inhibitor | bCat nuc transl | BaF3 tox | Ba/F3 V617F tox | MT stabilizer | KLF5 confirm | IEC-6 tox-2 | IEC-6 tox confirm
Cc1ccc(-c2cc(C(=O)N/N=C/c3ccccc3O)n[nH]2)o1 | 8 | 14 | . | . | . | . | . | . | .
O=C(Cn1ncc(Cl)c(Cl)c1=O)c1ccc(Cl)cc1 | 13 | 0 | -1 | 1 | 17 | 2 | . | . | .
COc1ccc(CC(=O)NCc2ccc(-n3cccc3)cc2)cc1OC | 76* | 71* | . | . | . | . | 72* | 60* | 58*
CCOc1cnn(-c2cc(Oc3ccc(C)cc3)ncn2)c(=O)c1Cl | -6 | -21 | . | 6 | -1 | 2 | . | . | .
O=C(c1ccco1)N1CCN(C(=O)N2c3ccccc3Sc3ccccc32)CC1 | 91* | 80* | 35 | 82* | 85* | 14* | 85* | 55* | 60*
CCCCN1C=CC(=C2C(=O)c3ccccc3C2=O)C=C1 | 19 | 95* | -1 | 22 | 21 | 3 | 56 | 8 | .
O=C(CSc1nc2ccccc2c(=O)n1CCCC(=O)N1CCCC1)NCc1ccco1 | -1 | -38 | . | 10 | 6 | 6 | . | . | .
Cc1nn(-c2nc3ccccc3[nH]2)c(=O)c2ccccc12 | 85* | 110* | 3 | 87* | 83* | 2 | 105* | 63* | .
COc1ccc(Nc2nnc(SCC(=O)N3CC(=O)Nc4ccccc43)s2)cc1 | 7 | -18 | -3 | -1 | -1 | 4 | . | . | .
COc1ccc(NC(=O)/C(Cl)=C(/Cl)S(=O)Cc2ccccc2)cn1 (configuration not stated) | 100* | 96* | -2 | 102* | 99* | 2 | 107* | 73* | 90*
CN1CCN(c2ccc(-c3ccc4ccccc4n3)cc2)CC1 | 8 | 99* | 14 | 11 | 14 | 3 | 104* | -6 | .
Cc1ccccc1OCCc1c(C)[nH]c(=S)[nH]c1=O | 84* | 82* | -1 | 75* | 73* | 7 | 78* | 55* | 56*
COc1ccc2c(c1)sc(N)[n+]2Cc1cc(C)cc2cccnc12 | 80* | 69* | 114* | 79* | 82* | 15* | 73* | 61* | 63*
COc1ccc2c(c1)C(C)=CC(C)(C)N2S(=O)(=O)c1ccc(C)cc1 | 81* | 87* | 63* | 74* | 70* | 9 | 88* | 55* | 53*
CC(=O)Nc1ccc(OCC(O)Cn2c(C)nc3ccccc32)cc1 (configuration not stated) | 5 | -44 | -2 | 6 | 4 | 4 | . | . | .
COC(=O)[C@@H](NCc1cccc(CN([C@H](C(=O)OC)C(C)C)S(C)(=O)=O)c1)C(C)C | -6 | -3 | . | . | . | . | . | . | .
Cc1ccc(C(=O)N/N=C/c2c(O)ccc3ccccc23)cn1 | 39* | 94* | . | . | . | . | 85* | 15 | 33*
COc1ccccc1NS(=O)(=O)c1ccc(-c2cnc(C3CC3)o2)cc1 | 84* | 58 | . | . | . | . | . | . | 55*
CCN(CC)c1ccc(/C=C/c2ccc3ccc(OC)cc3[n+]2CC)cc1 | 48* | 22 | . | . | . | . | . | . | 31*
CCOc1ccccc1NC(=O)c1ccccc1-c1ccccc1 | 6 | -13 | . | . | . | . | . | . | .
COc1ccc(C(=O)NCC2CCCO2)cc1 (configuration not stated) | 0 | -26 | . | 5 | 0 | 2 | . | . | .
O=C(Sc1cccc2cccnc12)c1ccccc1Br | 102* | 62* | . | . | . | . | 17 | 100* | 99*
Cc1c(/C=N\NC(=O)C2COc3ccccc3O2)c2ccccc2n1C (configuration not stated) | 80* | 74* | 58* | 76* | 78* | 6 | 82* | 75* | 61*
C/C(=N\NC(=O)c1ccn(C)n1)c1cccc(NC(=O)c2ccncc2)c1 | 2 | -42 | . | -1 | -5 | 3 | . | . | .
CC(=O)c1cc2c(cc1NS(=O)(=O)c1ccc3c(c1)OCCO3)OCO2 | -4 | -4 | -8 | 4 | -1 | 2 | . | . | .
SMILES | IEC-6 tox-1 | KLF5 inhibitor | bCat nuc transl | BaF3 tox | Ba/F3 V617F tox | MT stabilizer | KLF5 confirm | IEC-6 tox-2 | IEC-6 tox confirm
O=C(N/N=C/c1cc(Br)ccc1OC(=O)c1ccc(Br)cc1)c1ccncc1 | 97* | 78* | . | . | . | . | 90* | 12 | 24*
O=C(Nc1nc2ccc(S(=O)(=O)N3CCCCC3)cc2s1)C1CCCO1 (configuration not stated) | -1 | -24 | -1 | 6 | -2 | 6 | . | . | .
Cc1cc(C(=O)NC2CCCc3c2cnn3-c2ccc(C)c(C)c2)nc(C)n1 (configuration not stated) | 3 | -1 | . | . | . | . | . | . | .
Cc1nc(C(N)=O)nc2ccccc12 | 5 | 5 | -6 | 3 | -3 | . | . | . | .
Cc1c(C(=O)OCc2ccccc2)[nH]c2c1C(=O)CC(c1ccco1)C2 (configuration not stated) | 81* | 77* | 120* | 73* | 68* | 7 | 80* | 56* | 52*
Cc1ccc(NC(=O)c2cc(C)n(-c3cccc(C)c3)c2C)cc1 | -5 | 78* | . | -1 | 1 | 2 | 89* | -1 | .
O=C(Nc1nnc(C2CC2)s1)c1cccnc1Oc1ccc(Cl)cc1 | 0 | -8 | 1 | 2 | 5 | . | . | . | .
O=C(N/N=C/c1cc(O)ccc1Br)c1cccnc1 | 66* | 80* | . | . | . | . | 90* | 17 | 18
CCN(CC)c1ccc(/C=N/N=C(N)N)c(O)c1 | 69* | 75* | 77* | 75* | 78* | 7 | 77* | 67* | 57*
O=C(Nc1ccc(N2CCOCC2)c(Cl)c1)c1ccc([N+](=O)[O-])o1 | -4 | -18 | 1 | -5 | 1 | 6 | . | . | .
O=C(N/N=C/c1ccccc1O)c1ccc2c(c1)OCO2 | 76* | 72* | . | . | . | . | 4 | 12 | 19
O=C(Nc1nc2cc3c(cc2s1)OCCO3)C1=COCCO1 | 17 | 96* | 0 | 11 | 11 | . | 92* | 10 | .
O=[N+]([O-])c1cc(CN2CCN(c3ccccc3)CC2)c(O)c2ncccc12 | 52* | 76* | 0 | 76* | 74* | 5 | 89* | 77* | .
O=C(COc1ccccc1Cl)NCCNC(=O)c1cccnc1 | 4 | -15 | . | . | . | . | . | . | .
COc1ccccc1Oc1ccc(S(=O)(=O)N2CCOCC2)cc1S(=O)(=O)N1CCOCC1 | -4 | 8 | -2 | 5 | -3 | 2 | . | . | .
CCCN(Cc1cc2ccc(C)cc2[nH]c1=O)C(=O)c1cccnc1 | -1 | -22 | -1 | 10 | 3 | 3 | . | . | .
CCCn1c(O)c(N=N)c2ccccc21 | -4 | -19 | 3 | 3 | -1 | 3 | . | . | .
